One block for each compound: values may come before it. Activity calls are given as the source filed them. The rule behind the calls is not given here.
Tests used:
Peritoneal macrophage = experiment: Inhibition of LPS-induced TNFalpha secretion in C57BL6J mouse peritoneal macrophages at 10 uM after 24 hrs; format: functional, cell-based
Bel-7402 = experiment: Cytotoxicity against human Bel7402 cells assessed as growth inhibition at 10 uM after 72 hrs by coulter counting method; format: functional, cell-based
Histone deacetylase 1 = Histone deacetylase 1 (Homo sapiens, UniProt Q13547); experiment: Inhibition of HDAC1 (unknown origin) using H3(1 to 21)K9 after 60 mins by fluorescence assay
BGC-823 = experiment: Cytotoxicity against human BGC823 cells assessed as growth inhibition at 10 uM after 72 hrs by coulter counting method; format: functional, cell-based
HepG2 = experiment: Cytoprotection against 8 mM acetaminophen-induced human HepG2 cells assessed as cell viability at 10 uM after 24 hrs by MTT assay (reference value: 0 +/- 2%); format: functional; conditions: in the assay text read “after 48 hrs” for “after 24 hrs”
In short: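 HepG2 cells seeded at 1.5 × 10^4 cells/well in DMEM and grown 24 h at 37 °C, 5% CO2. Compound (10 μM) then added together with 8 mM acetaminophen; bicyclol 10 μM plus 8 mM acetaminophen served as reference. Cultured 48 h, then 0.5 mg/mL MTT for 4 h, formazan OD read at 570 nm. Mean ± SD of four independent experiments; Student's t-test.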

A2780 = experiment: Cytotoxicity against human A2780 cells assessed as growth inhibition at 10 uM after 72 hrs by coulter counting method; format: functional, cell-based
A549 = experiment: Cytotoxicity against human A549 cells assessed as growth inhibition at 10 uM after 72 hrs by coulter counting method; format: functional, cell-based
HCT-8 = experiment: Cytotoxicity against human HCT8 cells assessed as growth inhibition at 10 uM after 72 hrs by coulter counting method; format: functional, cell-based

Sequence of Histone deacetylase 1 (Q13547 whole entry): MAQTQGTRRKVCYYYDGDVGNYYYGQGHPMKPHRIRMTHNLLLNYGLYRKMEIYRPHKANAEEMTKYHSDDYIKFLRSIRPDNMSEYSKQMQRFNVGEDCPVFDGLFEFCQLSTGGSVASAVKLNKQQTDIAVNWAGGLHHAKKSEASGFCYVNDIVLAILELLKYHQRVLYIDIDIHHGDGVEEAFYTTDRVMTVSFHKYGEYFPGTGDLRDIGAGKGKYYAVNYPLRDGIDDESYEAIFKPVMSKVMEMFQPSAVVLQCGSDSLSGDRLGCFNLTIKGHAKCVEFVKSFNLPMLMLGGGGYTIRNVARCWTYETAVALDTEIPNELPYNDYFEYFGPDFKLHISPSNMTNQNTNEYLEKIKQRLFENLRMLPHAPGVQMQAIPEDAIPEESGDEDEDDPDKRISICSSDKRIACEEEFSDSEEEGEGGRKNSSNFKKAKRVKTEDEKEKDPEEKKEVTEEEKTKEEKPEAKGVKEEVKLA

IC50 (Histone deacetylase 1): 3.6 µM
Compound: COc1cc([C@H]2Oc3c(OC)cc(CCCO)cc3[C@@H]2CO)ccc1O[C@@H]1O[C@H](CO)[C@@H](O)[C@H](O)[C@H]1O
inhibition (Peritoneal macrophage): inactive
growth inhibition (GI) (Bel-7402): inactive
growth inhibition (GI) (BGC-823): inactive
Activity (HepG2): 38.4%
growth inhibition (GI) (A2780): inactive
growth inhibition (GI) (A549): inactive
growth inhibition (GI) (HCT-8): inactive

Compound: COc1cc([C@H]2Oc3c(OC)cc(CCCO)cc3[C@@H]2CO)cc(OC)c1O[C@@H]1O[C@H](CO)[C@@H](O)[C@H](O)[C@H]1O
Activity (HepG2): 31.2%

Compound: COc1cc([C@H]2Oc3c(OC)cc(/C=C/CO[C@@H]4O[C@H](CO)[C@@H](O)[C@H](O)[C@H]4O)cc3[C@@H]2CO)cc(OC)c1O[C@@H]1O[C@H](CO)[C@@H](O)[C@H](O)[C@H]1O
Activity (HepG2): 30.5%

IC50 (Histone deacetylase 1): 4.6 µM
Compound: O=C(O)/C=C\c1cc2ccoc2cc1O[C@@H]1O[C@H](CO)[C@@H](O)[C@H](O)[C@H]1O
inhibition (Peritoneal macrophage): inactive
growth inhibition (GI) (Bel-7402): inactive
growth inhibition (GI) (BGC-823): inactive
growth inhibition (GI) (A2780): inactive
growth inhibition (GI) (A549): inactive
growth inhibition (GI) (HCT-8): inactive

Compound: COC(=O)c1cc(OC)c2c(c1-c1c(CO)cc(OC)c3c1OCO3)OCO2 [BICYCLOL]
Activity (HepG2): 34.8%

Compound: COc1cc([C@H]2Oc3c(OC)cc(/C=C/CO[C@@H]4O[C@H](CO)[C@@H](O)[C@H](O)[C@H]4O)cc3[C@@H]2CO)ccc1O[C@@H]1O[C@H](CO)[C@@H](O)[C@H](O)[C@H]1O
Activity (HepG2): 46%

Compound: COc1cc([C@H]2Oc3c(OC)cc(CCCO)cc3[C@@H]2CO[C@@H]2O[C@H](CO[C@@H]3O[C@@H](C)[C@H](O)[C@@H](O)[C@H]3O)[C@@H](O)[C@H](O)[C@H]2O)ccc1O
Activity (HepG2): 37.4%

Compound: COc1cc([C@@H](O)[C@H](CO)Oc2c(OC)cc(CCC(C)O)cc2OC)cc(OC)c1O[C@@H]1O[C@H](CO)[C@@H](O)[C@H](O)[C@H]1O (some centres not stated)
Activity (HepG2): 38.9%

Compound: CCC(=O)c1cc(OC)c(O[C@@H]2O[C@H](CO[C@@H]3O[C@@H](C)[C@H](O)[C@@H](O)[C@H]3O)[C@@H](O)[C@H](O)[C@H]2O)c(OC)c1
Activity (HepG2): 37.6%
